Bioassay records (PubChem BioAssay)
KCNK3 inh: human KCNK3 channel inhibition, primary screen; AID 602410; B-score at 10 µM; actives 0.84% (n = 340,000); CHO-KCNK3 thallium flux, FluxOR fluorescence; active compounds read low; O14649;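 active means B-score under library mean minus 4 SD, starting fluorescence ratio at most library mean plus 5 SD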;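 further: more negative B-score means stronger inhibition of thallium flux through KCNK3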
KCNQ1 pot: potentiates or activates the human KCNQ1 potassium channel; P51787; CHO-K1 KCNQ1, thallium flux FluxOR fluorescence; active compounds read high; B-score at 10 µM; actives 0.35% (n = 310,000); AID 2648;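 active means fluorescence ratio B-score, a plate-corrected score, at least three library SD, with initial intensity B-score within 5 SD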
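Test system: CHO-K1 cells stably expressing KCNQ1 / Medium: assay buffer / Also added: depolarizing K+/Tl+ stimulus, K2SO4 and Tl2SO4 each 12.5 mM in 5x stock / Incubation: 90 min dye loading and 20 min compound exposure, both at room temperature / Signal: thallium influx via FluxOR fluorescence, kinetic imaging / Evaluation: B score of baseline-normalized fluorescence ratio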
KCNQ1 block: human KCNQ1 channel inhibition | B-score at 10 µM | P51787 | actives 1.3% (n = 310,000) | CHO-K1 KCNQ1, FluxOR thallium flux fluorescence; active compounds read high;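 active means compounds whose thallium flux B-score, printed positive for inhibition, exceeds three library SD while starting fluorescence stays within three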;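 further: channel opened by potassium depolarization with thallium stimulus after 20 min compound exposure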
PHOSPHO1 inh: inhibitors of human PHOSPHO1 phosphatase. Q8TCT1. recombinant PHOSPHO1, absorbance phosphatase assay. inhibition, % at 13.3 µM. actives 1.1% (n = 290,000). AID 1565; in the data active means inhibition above about 60%
KCNK9 inh: blocks the human KCNK9 two-pore domain potassium channel; Q9NPC2; HEK293 KCNK9, FluxOR thallium flux fluorescence; active compounds read low; B-score at 10 µM; actives 1.2% (n = 310,000); AID 488922;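 active means ratio B-score over 3 SD below the library mean, with starting fluorescence within 5 SD of its mean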;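 further: negative B-score means less thallium flux so channel inhibition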
Target sequence (Q9NPC2 whole entry, looked up, the tested form may be a part): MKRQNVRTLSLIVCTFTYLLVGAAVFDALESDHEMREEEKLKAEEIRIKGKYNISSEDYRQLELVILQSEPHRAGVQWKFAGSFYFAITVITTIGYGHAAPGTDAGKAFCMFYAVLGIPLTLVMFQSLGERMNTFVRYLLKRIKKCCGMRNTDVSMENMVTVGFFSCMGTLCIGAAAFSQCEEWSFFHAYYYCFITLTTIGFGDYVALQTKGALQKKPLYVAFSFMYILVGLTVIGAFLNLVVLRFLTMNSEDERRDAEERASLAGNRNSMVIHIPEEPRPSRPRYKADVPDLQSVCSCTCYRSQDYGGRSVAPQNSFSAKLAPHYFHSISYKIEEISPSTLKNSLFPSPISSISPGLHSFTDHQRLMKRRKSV
hERG rescue: hERG (human) protection from proarrhythmic block | Q12809 | CHO-hERG, FluxOR thallium flux, dofetilide IC70 present | activation (rescue from dofetilide block), less the hit threshold, % at 10 µM | actives 0.51% (n = 310,000) | AID 1511;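 active means activation above the mean of controls blocked by dofetilide plus 5 SD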;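 further: thallium influx through hERG after potassium depolarization seen as dye fluorescence rise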
Numbers without * were called inactive; i = inactive; / = no result shown. In the library only some 4% were active in any assay of this set; here they are far more common.

SMILES	KCNK3 inh	KCNQ1 pot	KCNQ1 block	PHOSPHO1 inh	KCNK9 inh	hERG rescue
COc1cccc(OC)c1/C(O)=C(\C#N)c1nc2ccccc2[nH]1	i	i	i	60*	-7.7*	-3
COc1ccc(NC(=S)N(CCN2CCOCC2)Cc2cc3cc4c(cc3[nH]c2=O)OCO4)cc1	/	i	i	-4	i	-3
Cn1c(-c2ccc([N+](=O)[O-])cc2)nc2ccccc21	i	i	i	4	i	-6
COc1cc(/C=C2\SC(=O)N(CC(=O)Nc3cccc(C)c3)C2=O)cc([N+](=O)[O-])c1O	i	/	/	62*	/	/
Cc1nc(NC(=O)CSc2nc3ccccc3s2)sc1C(=O)N(C)C	i	i	i	16	i	-9
CC1CCC(C(C)C)C(OC(=O)C[n+]2cccc(C(N)=O)c2)C1 (centres undefined)	i	i	i	23	i	-6
O=C1NC(=S)S/C1=C1\Sc2ccccc2N1CCCS(=O)(=O)O	i	i	i	72*	i	-11
COc1ccc(NC(=O)CCN2CCN(S(=O)(=O)c3ccc(C(C)C)cc3)CC2)cc1	i	i	i	7	i	-15
CC1(C(=O)Nc2cccc(C(F)(F)F)c2)CO1 (centres undefined)	/	i	i	16	i	-11
COc1ccc([N+](=O)[O-])cc1NC(=S)NC(NC(=O)C(c1ccccc1)c1ccccc1)C(Cl)(Cl)Cl (centres undefined)	i	i	14*	18	i	-11
COc1ccc(CC(=O)Nc2nc(-c3cc(OC)ccc3OC)cs2)cc1	i	i	i	-4	i	-10
CCN(C(=O)c1coc(=O)c(Br)c1)c1ccc2c(c1)OCO2	i	i	i	74*	i	-20
COc1ccc(NC(=O)C(=O)N2N=C(C(C)C)CC2(O)C(F)(F)F)cc1 (centres undefined)	i	i	6*	15	i	2
CSc1ccc(CNC(=O)C2CCC(=O)N(Cc3cccc(F)c3)C2)cc1 (centres undefined)	i	i	i	32	i	-4
Cc1ccc(N(Cc2ccco2)C(=O)c2ccc(N3CCCCC3)c([N+](=O)[O-])c2)cc1	i	i	8*	0	i	-7
Cc1ccc2cc(C(c3nnnn3C(C)(C)C)N3CCCC3)c(=O)[nH]c2c1C (centres undefined)	/	/	/	94*	/	/
O=C(COc1ccccc1)NNC(=O)c1cc2ccccc2oc1=O	i	i	i	-21	i	-8
Cc1c(NC(=O)Nc2cccc(F)c2)c(=O)n(-c2ccccc2)n1C	i	i	i	61*	i	-5
Cc1cccc(-c2nnc(-c3cccc4ccccc34)o2)c1	-9.5*	/	/	/	/	/
C=CCn1c(SCCN2CCOCC2)nc2c1c(=O)[nH]c(=O)n2C	i	i	i	33	i	-7
CC(C)(C)N=Cc1cc(-c2ccccc2)sc1O	i	i	i	11	i	-6
COc1cc(OC)cc(C(=O)NNC(=O)C(=O)Nc2cc(OC)c(Cl)cc2OC)c1	i	32*	i	27	i	51*
COc1cc(/C=N/N2C(=O)CSC2=S)cc(Br)c1O	-9.4*	/	/	-98	/	/
COc1ccc(NC(=O)C(Sc2ccccc2)c2ccccc2)c(OC)c1 (centres undefined)	i	i	i	-14	i	0
CCN(Cc1ccccc1)C(c1cc2cc(C)ccc2[nH]c1=O)c1nnnn1CCOC (centres undefined)	i	i	i	74*	i	-7
SMILES	KCNK3 inh	KCNQ1 pot	KCNQ1 block	PHOSPHO1 inh	KCNK9 inh	hERG rescue
COc1ccc(C2=NN(c3ccc(C=O)cc3)C(c3ccccc3)C2)cc1 (centres undefined)	/	i	6*	31	i	-4
COc1ccc(-c2c(-c3ccsc3)oc3ccc(N4CCOCC4)cc23)cn1	i	i	i	/	-7.9*	-8
Cc1ccc(-c2nnc(-c3cc(C)on3)o2)cc1	i	i	i	61*	i	-9
O=C(O)c1ccc(CN2CCCCC2)o1	i	i	i	-8	i	5.1*
CC1=C(C(=O)OC(C)C)C(c2ccc(Cl)cc2)n2c(s/c(=C\c3ccc(OCC(=O)O)cc3)c2=O)=N1 (centres undefined)	i	i	7*	20	i	-1
CCOC(O)[C@H]1N[C@@H](c2ccc(Cl)cc2)[C@@H]([N+](=O)[O-])[C@@H]1c1ccccc1 (some centres undefined)	i	i	i	0	-7.1*	-4
CC1Cc2ccccc2N1C(=O)c1cc2c(=O)n3ccccc3nc2n1C (centres undefined)	i	i	i	26	i	-23
CCCN(CCC)C1=CC(=[N+]2CCCC2)CC(C)(C)C1	i	i	6*	-3	i	-12
N#C/C(=C\c1ccc([N+](=O)[O-])o1)c1nc2ccccc2[nH]1	/	i	6*	-4	i	-12
O=C(c1ccncc1)N1CCCC(N2CCN(c3cccc(C(F)(F)F)c3)CC2)C1 (centres undefined)	i	i	i	58	i	-13
CCOC(=O)c1sc(NC(=S)NC(=O)c2ccco2)nc1C	i	9*	i	6	i	8.9*
Clc1nssc1=Nc1ccc(Br)cc1	i	i	i	80*	i	-10
O=C(Nc1ncc(Cc2cccc(Cl)c2)s1)c1cccs1	i	i	i	39	-6.7*	-4
COCCCNC(=O)c1cn(Cc2c(F)cccc2Cl)nn1	i	i	i	5	i	-2
COc1ccc2nc(NC(=O)C3COc4ccccc4O3)sc2c1 (centres undefined)	i	i	i	-7	i	-6
Oc1c(Cl)cc(Cl)cc1C(C#Cc1ccccc1)N1CCOCC1 (centres undefined)	i	i	i	10	-7.1*	-11
O=[N+]([O-])c1cccc(/C=C/C=N/Nc2nc(N3CCCCC3)nc(N3CCCCC3)n2)c1	i	i	6*	-23	i	1
CN1C(=O)CC(N2CCN(C(c3ccccc3)c3ccccc3)CC2)C1=O (centres undefined)	i	i	i	-11	i	-3
COc1ccc(C(=O)CC(=O)C(=O)Nc2cc(Cl)c(OC)cc2OC)cc1	i	i	i	37	i	-7
O=c1cc(CSc2nc3ccccc3c(=O)[nH]2)c2ccc(O)cc2o1	i	i	i	60*	i	-16
CCN(C(=O)COC(=O)CNC(=O)c1sc2ccccc2c1Cl)C1CCCCC1	i	i	i	/	i	-8
COC(=O)c1ccc(CSc2nc3ccccc3c(=O)n2CC(C)C)o1	i	i	i	-1	-7.3*	-11
Cc1nn(-c2ccccc2)c(Cl)c1C1C(C#N)=C(N)OC2=C1C(=O)CCC2 (centres undefined)	i	i	i	18	i	5.4*
Oc1[nH]c2ccc(Br)cc2c1N=NC(=S)N1CCOCC1	i	i	i	92*	i	-20
CC(C)CCn1c(SCC(=O)N2CC(=O)Nc3ccccc32)nc2scc(-c3cccs3)c2c1=O	i	i	i	24	i	-8
